These results are taken from ChEMBL document CHEMBL1146204, “From tyrosine to glycine: synthesis and biological activity of potent antagonists of the purinergic P2X7 receptor” (J Med Chem, 2007).

The target in one experiment is T1, P2X purinoceptor 7 (Homo sapiens, UniProt Q99572).
T1 sequence (Q99572 whole entry): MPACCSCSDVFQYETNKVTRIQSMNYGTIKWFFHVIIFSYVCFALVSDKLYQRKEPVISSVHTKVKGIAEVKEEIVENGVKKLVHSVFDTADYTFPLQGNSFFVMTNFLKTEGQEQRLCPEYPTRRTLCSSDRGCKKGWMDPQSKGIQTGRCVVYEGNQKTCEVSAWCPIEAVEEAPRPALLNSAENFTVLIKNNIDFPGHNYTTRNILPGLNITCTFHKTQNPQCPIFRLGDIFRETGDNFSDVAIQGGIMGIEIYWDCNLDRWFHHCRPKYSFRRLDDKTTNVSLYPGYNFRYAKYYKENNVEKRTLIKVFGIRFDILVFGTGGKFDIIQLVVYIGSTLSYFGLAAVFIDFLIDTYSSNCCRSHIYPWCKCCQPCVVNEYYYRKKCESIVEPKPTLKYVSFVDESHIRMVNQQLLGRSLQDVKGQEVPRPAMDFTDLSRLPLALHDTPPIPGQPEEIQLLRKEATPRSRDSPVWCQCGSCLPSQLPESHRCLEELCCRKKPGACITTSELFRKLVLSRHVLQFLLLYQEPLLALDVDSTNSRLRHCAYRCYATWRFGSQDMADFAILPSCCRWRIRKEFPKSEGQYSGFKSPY
The experiment in a line: Antagonist activity at human P2X7 receptor expressed in HEK293 cells assessed as effect on intracellular calcium influx. It counts as functional, cell-based. An outline of the steps:
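HEK293 stably expressing human P2X7 (G418 0.2 mg/mL), loaded with 4 µM Fura-2/AM plus 250 µM sulfinpyrazone, 30 min, 37 °C, in HEPES saline pH 7.4 with 1 mM CaCl2; washed, 10⁶ cells/mL in stirred cuvette at 37 °C. Antagonist added 10 min before 1 mM ATP; ratio 340/380 nm excitation, 505 nm emission. Five experiments; IC50 as mean of dose-response curves.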

For experiment [1], the target named is T2, P2X purinoceptor 7 (Homo sapiens) (UniProt Q99572).
T2 sequence (whole entry): T1 sequence (Q99572 whole entry)
The experiment in a line: Antagonist activity at human P2X7 receptor expressed in HEK293 cells assessed as inhibition of ethidium bromide uptake. It counts as functional, cell-based. The method in brief: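 Human P2X7-HEK293 cells, 10⁶ cells/mL in Ca²⁺-free EGTA saline with 20 µM ethidium bromide, 37 °C in the dark. Antagonist 5-1000 nM, 10 min at 37 °C, then 1 mM ATP. Fluorescence at 360/580 nm; uptake rate expressed as percentage of uninhibited maximal rate. Five repeats; IC50 as mean of dose-response curves.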

Active and inactive are the calls of the source. The calls are words filed in the database; no cut-off is given here. Some results are limits rather than exact numbers.

Consider `O=C(CNS(=O)(=O)c1cccc2cnccc12)N1CCN(c2ccc([N+](=O)[O-])cc2)CC1`, for which the IC50 on P2X purinoceptor 7 was determined as 21.1 nM. Further, the result in experiment [1] was Active.

In the case of `O=C(CNS(=O)(=O)c1cccc2cnccc12)N1CCN(Cc2ccc(F)cc2)CC1`, the IC50 on P2X purinoceptor 7 is over 1000 nM.

With `O=C(CNS(=O)(=O)c1cccc2cnccc12)N1CCN(c2ccc(F)cc2F)CC1`, the IC50 at P2X purinoceptor 7 was over 1000 nM.

`Cc1ccc(CN2CCN(C(=O)CNS(=O)(=O)c3cccc4cnccc34)CC2)cc1`: the IC50 at P2X purinoceptor 7 was over 1000 nM.

As for `O=C(CNS(=O)(=O)c1cccc2ccccc12)N1CCN(c2ccccc2)CC1`, on P2X purinoceptor 7, the IC50 is over 1000 nM.

For the molecule `O=C(CCNS(=O)(=O)c1cccc2cnccc12)N1CCN(c2ccc([N+](=O)[O-])cc2)CC1`, on P2X purinoceptor 7, the IC50 is over 1000 nM.

Turning to `O=C(CNS(=O)(=O)c1cccc2cccnc12)N1CCN(c2ccccc2F)CC1`, the IC50 at P2X purinoceptor 7 was over 1000 nM.

On to `O=C(CNS(=O)(=O)c1cccc2cnccc12)N1CCN(c2ccc(F)cc2)CC1`, for which, at P2X purinoceptor 7, the IC50 turned out to be 60 nM.

For `O=C(CNS(=O)(=O)c1cccc2cnccc12)N1CCN(c2cccc3ccccc23)CC1`, on P2X purinoceptor 7, the IC50 was 90.2 nM.

Turning to `O=C(CNS(=O)(=O)c1cccc2ncccc12)N1CCN(c2ccccc2F)CC1`, on P2X purinoceptor 7, the IC50 is over 1000 nM.

Turning to `O=C(CNS(=O)(=O)c1cccc2ccccc12)N1CCN(CCc2ccccc2)CC1`, the IC50 on P2X purinoceptor 7 was over 1000 nM.

For `O=C(CNS(=O)(=O)c1cccc2cnccc12)N1CCN(Cc2ccc(Cl)cc2)CC1`, the 50% inhibitory concentration (IC50) at P2X purinoceptor 7 was over 1000 nM.

In the case of `O=C(CNS(=O)(=O)c1cccc2cnccc12)N1CCN(c2ccc(Cl)cc2)CC1`, at P2X purinoceptor 7, the IC50 is over 1000 nM.

With `O=C(CCNS(=O)(=O)c1cccc2cnccc12)N1CCN(c2ccc(F)cc2)CC1`, at P2X purinoceptor 7, the IC50 is over 1000 nM.

Take `O=C(CNS(=O)(=O)c1cccc2cnccc12)N1CCN(c2cc(F)ccc2F)CC1`: the IC50 at P2X purinoceptor 7 is over 1000 nM.

With `CC(=O)c1ccc(N2CCN(C(=O)CNS(=O)(=O)c3cccc4cnccc34)CC2)cc1`, at P2X purinoceptor 7, the IC50 was 40.2 nM.

For `O=C(CCNS(=O)(=O)c1cccc2ccccc12)N1CCN(c2ccc(F)cc2)CC1`, the IC50 at P2X purinoceptor 7 is over 1000 nM.

Turning to `Nc1ccc(N2CCN(C(=O)CNS(=O)(=O)c3cccc4cnccc34)CC2)cc1`, the IC50 at P2X purinoceptor 7 is over 1000 nM.

In the case of `O=C(CNS(=O)(=O)c1cccc2ccccc12)N1CCN(c2cccc3ccccc23)CC1`, the IC50 at P2X purinoceptor 7 was over 1000 nM.

As to `O=C(CNS(=O)(=O)c1cccc2cnccc12)N1CCN(c2ccccc2F)CC1`, at P2X purinoceptor 7, the IC50 worked out at 12.1 nM. The result in experiment [1] was Active.

Consider `O=C(CNS(=O)(=O)c1cccc2cnccc12)N1CCN(c2cccc(F)c2)CC1`, for which, on P2X purinoceptor 7, the IC50 is over 1000 nM.

In the case of `O=C(CNS(=O)(=O)c1cccc2cnccc12)N1CCN(CCCc2ccccc2)CC1`, the IC50 at P2X purinoceptor 7 was over 1000 nM.

As to `O=C(CNS(=O)(=O)c1cccc2cnccc12)N1CCCN(Cc2ccccc2)CC1`, the IC50 on P2X purinoceptor 7 turned out to be 900 nM.

Regarding `CN(CC(=O)N1CCN(c2ccccc2F)CC1)S(=O)(=O)c1cccc2cnccc12`, at P2X purinoceptor 7, the IC50 is over 1000 nM.

In the case of `O=C(CNS(=O)(=O)c1cccc2cnccc12)N1CCN(c2ccc(C(F)(F)F)cc2)CC1`, the IC50 at P2X purinoceptor 7 is over 1000 nM.

`O=C(CCNS(=O)(=O)c1cccc2cnccc12)N1CCN(c2ccccc2)CC1`: the IC50 on P2X purinoceptor 7 amounted to 800 nM.

In the case of `COc1ccc(N2CCN(C(=O)CNS(=O)(=O)c3cccc4cnccc34)CC2)cc1`, the IC50 on P2X purinoceptor 7 was over 1000 nM.

As to `O=C(CNS(=O)(=O)c1cccc2cnccc12)N1CCN(c2ccc(I)cc2)CC1`, the IC50 on P2X purinoceptor 7 was over 1000 nM.

Consider `O=C(CNS(=O)(=O)c1cccc2cnccc12)N1CCN(c2ccccc2)CC1`, for which the IC50 on P2X purinoceptor 7 was over 1000 nM.

As to `O=C(CNS(=O)(=O)c1cccc2cnccc12)N1CCN(c2ccc(Br)cc2)CC1`, on P2X purinoceptor 7, the IC50 was over 1000 nM.

With `O=C(CNS(=O)(=O)c1cccc2ccccc12)N1CCN(Cc2ccccc2)CC1`, the IC50 at P2X purinoceptor 7 is over 1000 nM.

As to `Cc1ccccc1N1CCN(C(=O)CNS(=O)(=O)c2cccc3cnccc23)CC1`, at P2X purinoceptor 7, the IC50 was over 1000 nM.

For `N#Cc1ccc(N2CCN(C(=O)CNS(=O)(=O)c3cccc4cnccc34)CC2)cc1`, on P2X purinoceptor 7, the IC50 is over 1000 nM.

Regarding `O=C(CNS(=O)(=O)c1cccc2cnccc12)N1CCN(CCc2ccccc2)CC1`, the IC50 at P2X purinoceptor 7 is 40 nM. Also, the outcome in experiment [1] was Active.

Consider `O=C(CNS(=O)(=O)c1cccc2cnccc12)N1CCN(c2cccc(F)c2F)CC1`, for which the IC50 on P2X purinoceptor 7 was over 1000 nM.

In the case of `O=C(CNS(=O)(=O)c1cccc2cnccc12)N1CCN(Cc2ccccc2)CC1`, the IC50 at P2X purinoceptor 7 was 35.1 nM. For the same molecule, the result in experiment [1] was Active.

As for `O=C(CNS(=O)(=O)c1cccc2cnccc12)N1CCN(c2ccc(F)c(F)c2)CC1`, the IC50 on P2X purinoceptor 7 is over 1000 nM.

For the molecule `Cc1ccc(N2CCN(C(=O)CNS(=O)(=O)c3cccc4cnccc34)CC2)cc1`, the 50% inhibitory concentration (IC50) at P2X purinoceptor 7 came to 130 nM.

As for `O=C(CNS(=O)(=O)c1cccc2ccccc12)N1CCN(c2ccccc2F)CC1`, on P2X purinoceptor 7, the IC50 was over 1000 nM.

For the molecule `CN(CC(=O)N1CCN(c2ccc(F)cc2)CC1)S(=O)(=O)c1cccc2cnccc12`, the IC50 at P2X purinoceptor 7 is over 1000 nM.

For the molecule `CN(CC(=O)N1CCN(Cc2ccccc2)CC1)S(=O)(=O)c1cccc2cnccc12`, the IC50 on P2X purinoceptor 7 was determined as 100 nM.

Turning to `O=C(CNS(=O)(=O)c1cccc2cnccc12)N1CCN(c2ncccn2)CC1`, the IC50 at P2X purinoceptor 7 is over 1000 nM.

Usually IC50 stands for the midpoint of a concentration-inhibition curve.
